Measurements taken from ChEMBL document CHEMBL5380787, “Optimized M24B Aminopeptidase Inhibitors for CARD8 Inflammasome Activation” (J Med Chem, 2023).
Calls of active or inactive are those of the source. No cut-off for these calls is given here.

Columns and labels:
Xaa-Pro aminopeptidase 1 [1] = target: T1, Xaa-Pro aminopeptidase 1 (Homo sapiens, UniProt Q9NQW7); test: Inhibition of 6-His tagged XPNPEP1 (unknown origin) expressed in Escherichia coli Rosetta DE3 cells using H-Lys(abz)-Pro-Pro-pNA as substrate at 20 uM incubated for 60 mins by fluorescence based analysis relative to control
Summary of the method: (§1)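 His6-tagged XPNPEP1 was expressed in E. coli Rosetta DE3 (IPTG, 16 h, 37 °C) and purified on TALON resin. Enzyme at 3.5 nM was exposed to compound, then H-Lys(abz)-Pro-Pro-pNA was added at 100 μM final. Fluorescence (Ex/Em 320/410) was followed for 60 min. Single-point inhibition used 20 μM; IC50 as mean ± SEM of three biological replicates.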

MV4-11 [2] = test: Cytotoxicity against human MV4-11 cells assessed as reduction in cell viability at 1 uM incubated for 24 hrs by celltiter-glo assay relative to control; assay type: functional
Summary of the method: (§2)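 Single-dose viability screen. MV4;11 or OCI-AML2 cells at 2000 cells/well were exposed to 1 μM compound for 24 h. Viability was read by CellTiter-Glo luminescence and expressed as percent inhibition. Values are means of three biological replicates.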

[3] = target: T2, Xaa-Pro dipeptidase (Homo sapiens) (UniProt P12955); test: Inhibition of recombinant human PEPD using Ala-Pro as substrate assessed as alanine release by measuring increase in fluorescense signal at 1 uM by fluorescence based analysis relative to control
T2 sequence (whole entry): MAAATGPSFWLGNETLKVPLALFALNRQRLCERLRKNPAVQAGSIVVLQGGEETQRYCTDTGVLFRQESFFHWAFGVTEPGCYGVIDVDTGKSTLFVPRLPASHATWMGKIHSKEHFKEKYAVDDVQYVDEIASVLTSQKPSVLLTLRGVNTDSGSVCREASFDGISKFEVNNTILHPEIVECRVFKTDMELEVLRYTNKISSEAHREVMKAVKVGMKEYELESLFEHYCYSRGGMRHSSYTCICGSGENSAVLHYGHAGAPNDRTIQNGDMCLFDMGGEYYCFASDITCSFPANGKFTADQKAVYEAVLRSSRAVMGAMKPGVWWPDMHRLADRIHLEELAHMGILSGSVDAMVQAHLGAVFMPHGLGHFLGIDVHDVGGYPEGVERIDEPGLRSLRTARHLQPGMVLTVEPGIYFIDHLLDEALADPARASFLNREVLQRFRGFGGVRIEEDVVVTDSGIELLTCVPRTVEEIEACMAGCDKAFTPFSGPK
Summary of the method: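 Recombinant human PEPD at 50 nM was incubated with Ala-Pro at 40 μM final and compound. Released alanine was detected by coupled alanine transaminase/pyruvate oxidase conversion to H2O2 and resorufin fluorescence (Ex/Em 535/587 nm) at 25 °C.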

OCI-AML2 [4] = test: Cytotoxicity against human OCI-AML2 cells assessed as reduction in cell viability at 1 uM incubated for 24 hrs by celltiter-glo assay relative to control; assay type: functional; summary of the method: as §2
MV4-11 [5] = test: Cytotoxicity against CASP1 knockout human MV4-11 cells assessed as reduction in cell viability incubated for 24 hrs by celltiter-glo assay; assay type: functional, cell-based; conditions: MV4-11, 24 h
Summary of the method: (§3)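 MV4;11 cells (WT or CASP1−/−), grown in RPMI 1640 with 10% FBS at 37 °C, 5% CO2, plated 2000 cells/well, dosed by pintool across 100 μM to 15.2 nM in three-fold steps for 24 h. Viability by CellTiter-Glo luminescence after 2 min shaking and 10 min at 25 °C. IC50 as mean ± SEM of three biological replicates.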

MV4-11 [6] = test: Cytotoxicity against human MV4-11 cells assessed as reduction in cell viability incubated for 24 hrs by celltiter-glo assay; assay type: functional, cell-based; conditions: MV4-11, 24 h; summary of the method: as §3
[7] = Stability of the compound in human MV4-11 cells assessed as esterase-mediated hydrolysis by LC-MS analysis; assay type: ADME, cell-based
Summary of the method: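 Compound was incubated in conditioned medium from MV4;11 cells for 24 h at 37 °C, and LC/MS then measured intact ester remaining and the de-esterified free acid. n = 3, mean ± SEM.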

[8] = target: T2, Xaa-Pro dipeptidase (Homo sapiens); test: (§4) Inhibition of recombinant human PEPD using Ala-Pro as substrate assessed as alanine release by measuring increase in fluorescense signal by fluorescence based analysis
[9] = Stability of the compound in human MV4-11 cells assessed as esterase-mediated hydrolysis measured after 8 hrs by LC-MS analysis; assay type: ADME, cell-based; conditions: mv4-11, 8 h
Xaa-Pro aminopeptidase 1 [10] = target: T1, Xaa-Pro aminopeptidase 1; test: Inhibition of 6-His tagged XPNPEP1 (unknown origin) expressed in Escherichia coli Rosetta DE3 cells using H-Lys(abz)-Pro-Pro-pNA as substrate incubated for 60 mins by fluorescence based analysis; summary of the method: as §1
MV4-11 [11] = test: Cytotoxicity against CASP1 knockout human MV4-11 cells assessed as reduction in cell viability at 0.015 to 100 uM incubated for 24 hrs by celltiter-glo assay; assay type: functional; conditions: dose 0.015-100 µM; summary of the method: as §3
Xaa-Pro dipeptidase = target: T3, Xaa-Pro dipeptidase (Homo sapiens, UniProt P12955); test: as §4
T3 sequence (P12955 whole entry): T2 sequence (whole entry)

MV4-11 [12] = test: Cytotoxicity against human MV4-11 cells assessed as reduction in cell viability at 0.015 to 100 uM incubated for 24 hrs by celltiter-glo assay; assay type: functional; conditions: dose 0.015-100 µM; summary of the method: as §3
OCI-AML2 [13] = test: Induction of cell death in human OCI-AML2 cells assessed as increase in PI uptake at 6.25 uM incubated for 6 hrs by PI staining based fluorescence analysis; assay type: functional
Summary of the method: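 PI flux assay. 2 × 10^4 MV4;11 (WT, CARD8−/− or CASP1−/−) or OCI-AML2 cells in RPMI were given compound at 6.25 μM plus PI at 10 μM final. Fluorescence (Ex/Em 535/617 nm) was read every 5 min at 37 °C for 6 h, baseline-corrected to DMSO and normalized to the maximum response. n = 3.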

HEK-293T [14] = test: Induction of pyroptosis in human HEK293T cells expressing CASP1 and GSDMD cotransfected with dTAG-CARD8ZUC and CARD8 FIIND S297A assessed as destabilization of DPP9-CARD8 ternary complex by measuring LDH release at 10 uM incubated for 6 hrs in presence of dTAG13; assay type: functional, cell-based
Summary of the method: (§5)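 HEK293T cells stably expressing CASP1 and GSDMD, 1.5 × 10^5 cells/well. 24 h later treated with dTAG-13 (500 nM) plus compound, DMSO as vehicle, for 6 h. Read-outs were supernatant LDH against a lysis control and GSDMD immunoblot.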

RAW264.7 [15] = test: Induction of pyroptosis in mouse RAW264.7 cells expressing NLRP1B allele 1 assessed as LDH release at 10 uM incubated for 24 hrs; assay type: functional, cell-based
Summary of the method: (§6)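 RAW264.7 cells in DMEM with L-glutamine and 10% FBS, 5 × 10^5 cells/well, treated 24 h. LDH in supernatant measured relative to a 9% Triton X-100 lysis control. GSDMD cleavage by immunoblot of PBS-sonicated lysates with protein normalized. Mean ± SEM of three biological replicates.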

THP-1 [16] = test: Induction of pyroptosis in CARD8 knockout human THP-1 cells harboring dox-inducible […] E274R mutant assessed as cell death by measuring LDH release at 10 uM pretreated with doxycycline for 16 hrs followed by compound addition and measured after 6 hrs; assay type: functional, cell-based
Summary of the method: (§7)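 CARD8−/− THP-1 cells stably carrying DOX-inducible CARD8 E274R, grown in RPMI 1640 with 10% FBS, 5 × 10^5 cells/well. DOX (100 ng/mL) for 16 h or no DOX, then compound for 6 h. Supernatant LDH measured relative to a Triton X-100 lysis control. GSDMD cleavage by SDS-PAGE immunoblot of protein-normalized lysates.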

BMDM [17] = test: Induction of pyroptosis in C57BL/6J mouse BMDM cells expressing NLRP1A and NLRP1B allele 2 assessed as GSDMD clevage at 10 uM incubated for 24 hrs by immunoblot analysis; assay type: functional, cell-based
Summary of the method: (§8)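 Bone marrow from femurs and tibias of 7–12-week-old C57BL/6J mice, red cells lysed. Cells differentiated 6 days at 37 °C in DMEM with 10% FBS and 15–20% L-cell medium, then replated. Exposure 24 h. LDH in supernatant measured relative to a 9% Triton X-100 lysis control. For GSDMD cleavage, cells sonicated in PBS, protein normalized, SDS-PAGE immunoblot.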

HEK-293T [18] = test: Induction of pyroptosis in human HEK293T cells expressing CASP1 and GSDMD cotransfected with dTAG-CARD8ZUC and CARD8 FIIND S297A assessed as destabilization of DPP9-CARD8 ternary complex by measuring GSDMD clevage at 10 uM incubated for 6 hrs in presence of dTAG13 by immunoblot analysis; assay type: functional, cell-based; summary of the method: as §5
BMDM [19] = test: Induction of pyroptosis in C57BL/6J mouse BMDM cells expressing NLRP1A and NLRP1B allele 2 assessed as LDH release at 10 uM incubated for 24 hrs; assay type: functional, cell-based; summary of the method: as §8
N/TERT-1 = test: Cytotoxicity against immortalized human N/TERT-1 Keratinocytes expressing human NLRP1 assessed as cell death at 10 uM incubated for 24 hrs by celltiter-glo assay; assay type: functional, cell-based
Summary of the method: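 N/TERT-1 keratinocytes grown in keratinocyte serum-free medium with penicillin/streptomycin, bovine pituitary extract (25 μg/mL) and EGF (0.2 ng/mL), 37 °C, 5% CO2. Compound added by pintool to 2000 cells/well, 24 h exposure. Viability read by CellTiter-Glo luminescence after 2 min shaking and 10 min at 25 °C. Mean ± SEM of three biological replicates.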

THP-1 [20] = test: Induction of pyroptosis in CARD8 knockout human THP-1 cells harboring dox-inducible […] E274R mutant assessed as GSDMD cleavage at 10 uM pretreated with doxycycline for 16 hrs followed by compound addition and measured after 6 hrs by immunoblot analysis; assay type: functional, cell-based; summary of the method: as §7
RAW264.7 [21] = test: Induction of pyroptosis in mouse RAW264.7 cells expressing NLRP1B allele 1 assessed as GSDMD clevage at 10 uM incubated for 24 hrs by immunoblot analysis; assay type: functional, cell-based; summary of the method: as §6
[22] = Stability in human MV4-11 cells assessed as retention time of parent compound incubated for 24 hrs by LC/MS analysis; assay type: ADME, cell-based; conditions: mv4-11, 24 h
Summary of the method: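 Compound was held in MV4;11 conditioned medium for 24 h at 37 °C, then LC/MS was run, recording the retention times of the parent ester and its free acid.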

T1 sequence (Q9NQW7 whole entry): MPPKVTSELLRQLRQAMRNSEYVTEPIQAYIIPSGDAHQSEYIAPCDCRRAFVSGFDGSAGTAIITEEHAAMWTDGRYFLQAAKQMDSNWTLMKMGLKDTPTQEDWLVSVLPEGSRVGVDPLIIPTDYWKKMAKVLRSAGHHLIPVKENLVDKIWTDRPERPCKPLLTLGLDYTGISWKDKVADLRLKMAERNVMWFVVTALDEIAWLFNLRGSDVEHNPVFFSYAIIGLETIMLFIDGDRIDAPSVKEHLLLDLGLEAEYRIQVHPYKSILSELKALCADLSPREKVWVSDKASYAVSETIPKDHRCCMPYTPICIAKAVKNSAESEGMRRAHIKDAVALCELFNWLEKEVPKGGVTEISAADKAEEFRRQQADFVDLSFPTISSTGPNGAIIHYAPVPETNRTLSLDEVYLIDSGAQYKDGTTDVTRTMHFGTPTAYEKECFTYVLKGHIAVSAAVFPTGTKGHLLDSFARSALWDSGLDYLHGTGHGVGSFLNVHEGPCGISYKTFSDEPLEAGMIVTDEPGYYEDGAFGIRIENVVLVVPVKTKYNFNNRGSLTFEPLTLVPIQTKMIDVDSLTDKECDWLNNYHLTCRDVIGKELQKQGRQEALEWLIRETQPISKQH

Work on `COC(=O)[C@H](Cc1ccccc1)NC(=O)[C@@H]1CCCN1C(=O)[C@@H](O)[C@H](N)CC(C)C` yielded an inhibition (Xaa-Pro aminopeptidase 1 [1]) of 81%, an Activity (MV4-11 [2]) of 72% and an inhibition [3] of 43%. It also gave an Activity (OCI-AML2 [4]) of 42%, an IC50 (MV4-11 [5]) of over 20 µM and an IC50 (MV4-11 [6]) of 0.66 µM.

For `CC(C)C[C@@H](N)[C@H](O)C(=O)N1CCC[C@H]1C(=O)OC(C)(C)C`, the Stability [7] was “Stable”, the inhibition [8] was “Active” and the Stability [9] was “Unstable”. The inhibition (Xaa-Pro aminopeptidase 1 [10]) was “Active”.

`CC(C)C[C@@H](N)[C@H](O)C(=O)N1CCC[C@H]1CNS(C)(=O)=O` gave an Activity (MV4-11 [11]) of 97%, an IC50 (Xaa-Pro dipeptidase) of over 100 µM and an IC50 (MV4-11 [6]) of over 100 µM. It also gave an Activity (MV4-11 [12]) of 89%.

For `COC(=O)[C@@H](NC(=O)[C@@H]1CCCN1C(=O)[C@@H](O)[C@H](N)CC(C)C)C(C)C`, the inhibition (Xaa-Pro aminopeptidase 1 [1]) was 65%, the Activity (MV4-11 [2]) was 59% and the inhibition [3] was 42%. It also gave an Activity (OCI-AML2 [4]) of 32%, an IC50 (MV4-11 [5]) of over 20 µM and an IC50 (MV4-11 [6]) of 0.45 µM. The Activity (OCI-AML2 [13]) was “Active”.

Molecule `COC(=O)[C@@H]1C[C@H](O)CN1C(=O)[C@@H](O)[C@H](N)CC(C)C` has an Activity (MV4-11 [11]) of 102%, an IC50 (Xaa-Pro dipeptidase) of over 100 µM and an IC50 (MV4-11 [6]) of over 100 µM. For the same molecule, the Activity (MV4-11 [12]) was 99%.

For `CC(C)[C@H](N)C(=O)N1CCC[C@H]1B(O)O`, the Activity (HEK-293T [14]) was “Active”, the Activity (RAW264.7 [15]) was “Active” and the Activity (THP-1 [16]) was “inactive”. For the same molecule, the Activity (BMDM [17]) was “Active”, the Activity (HEK-293T [18]) was “Active” and the Activity (BMDM [19]) was “Active”. The Activity (N/TERT-1) was “Active”, the Activity (THP-1 [20]) was “inactive” and the Activity (RAW264.7 [21]) was “Active”.

With `COC(=O)[C@H](Cc1ccccc1)NC(=O)[C@@H](O)[C@H](N)CC(C)C` the Activity (MV4-11 [11]) was 7%, the IC50 (Xaa-Pro dipeptidase) was over 100 µM and the IC50 (MV4-11 [6]) was 5.4 µM. It also gave an Activity (MV4-11 [12]) of 8%.

With `CC(C)C[C@H](NC(=O)[C@@H]1CCCN1C(=O)[C@@H](O)[C@H](N)CC(C)C)C(=O)NCCc1ccccc1` the Retention_time [22] was 3.24 min and the IC50 (MV4-11 [6]) was 0.84 µM.

In the case of `COC(=O)[C@H](CC(C)C)NC(=O)[C@@H](O)[C@H](N)Cc1ccccc1` [BESTATIN METHYL ESTER], the Activity (MV4-11 [11]) is reported as 11%, the IC50 (Xaa-Pro dipeptidase) is reported as over 100 µM and the IC50 (Xaa-Pro aminopeptidase 1 [10]) is reported as 298 µM. The IC50 (MV4-11 [6]) was 3.9 µM and the Activity (MV4-11 [12]) was 11%.
